Source: PubChem BioAssay
Neddylation inh – inhibitors of cullin neddylation, primary screen, biochemical, TR-FRET, uHTS, NAE and Ubc12. NEDD8-conjugating enzyme Ubc12 (Homo sapiens) + NEDD8-activating enzyme E1 regulatory …. inhibition, % at 25 µM. 360,000 compounds, 0.58% hits; in the data active = inhibition above about 36%
PKA-R1A act – activators of PKA-R1A holoenzyme, primary screen, biochemical, fluorescence polarization, Cy5-IP20, bovine R1A, mouse PKAc | PKA-R1A dissociation; scaled: DMSO 0%, 113 µM cGMP 100% | cAMP-dependent protein kinase type I-alpha regulatory subunit (Bos taurus) + … | AID 504707, 2011 | activation, % at 11.4 µM | 340,000 compounds, 0.083% hits;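 active = percent activation above the mean of all tested compounds plus 3 SD, cut at about 19% in these data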;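 also: higher means more PKAc released from R1A so a rise in polarization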
DDE Tn6 FP inh – inhibitors of Tn6 peptide binding to fibrin DD(E), primary screen, biochemical, fluorescence polarization, human fibrin, Tn6 probe. Fibrin DD(E) TRITC-Tn6 fluorescence polarization displacement. inhibition, % at 8.3 µM. 370,000 compounds, 0.21% hits. Fibrinogen beta chain (Homo sapiens), P02675;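 active = inhibition above a per-campaign cutoff: mean of compounds within control limits plus 3 SD, cut at about 15% in these data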;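 also: 0% = median of all compound wells on the plate and 100% = blocking peptide control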
Target sequence (P02675 whole entry, looked up): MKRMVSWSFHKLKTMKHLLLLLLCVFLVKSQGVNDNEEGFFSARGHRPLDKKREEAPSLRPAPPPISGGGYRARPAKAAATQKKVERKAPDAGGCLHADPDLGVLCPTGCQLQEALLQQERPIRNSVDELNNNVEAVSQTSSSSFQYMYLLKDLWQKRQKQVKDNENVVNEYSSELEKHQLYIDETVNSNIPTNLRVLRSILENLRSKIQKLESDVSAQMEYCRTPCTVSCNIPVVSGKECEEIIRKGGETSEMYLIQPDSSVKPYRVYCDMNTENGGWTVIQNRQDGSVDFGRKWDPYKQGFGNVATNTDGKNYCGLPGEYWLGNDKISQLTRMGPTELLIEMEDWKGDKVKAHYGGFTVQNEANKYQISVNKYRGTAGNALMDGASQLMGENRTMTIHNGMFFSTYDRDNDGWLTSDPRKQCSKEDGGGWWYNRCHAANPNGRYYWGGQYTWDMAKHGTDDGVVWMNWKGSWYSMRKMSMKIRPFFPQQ
Tn7 DDE FP – inhibitors of Tn7 peptide binding to fibrin DD(E), primary screen, biochemical, fluorescence polarization, human fibrin, Tn7 probe; Fibrinogen beta chain (Homo sapiens), P02675; FP displacement of FITC-Tn7 peptide from fibrin DD(E); 0% = median of compound wells per plate; inhibition, % at 8.3 µM; 370,000 compounds, 0.13% hits; AID 720508, 2013;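 active = inhibition above the mean of compounds falling within the control limits plus 3 SD of them, cut at about 14% in these data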;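 also: 0% = plate median of compound wells and 100% = 10 µM Aha-Tn7 peptide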
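Assay system: Human clot-derived fibrin DD(E) complex | Buffer or medium: Tris/NaCl/CaCl2 buffer, pH 7.8 | Repeats: One replicate per compound | Benchmarks: Aha-Tn7 high control | Measure: % inhibition scaled between sample-field median and high-control FP | Schedule: 10 min plus 3 h, room temperature | Signal: Fluorescence polarization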
PKA-R2B activ – activators of PKA-R2B holoenzyme, primary screen, biochemical, fluorescence polarization, Cy5-IP20, human. cAMP-dependent protein kinase catalytic subunit beta (Homo sapiens) + cAMP-dependent …. PKA-R2B holoenzyme dissociation; R2B truncated from residue 108, S112A mutant; 0% DMSO only, 100% 113 µM cGMP. activation, % at 11.4 µM. 340,000 compounds, 0.079% hits;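 active = activation above a cutoff set at the mean over all compounds plus 3 SD, cut at about 18% in these data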;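 also: higher means more holoenzyme dissociation and a rise in polarization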
Neddyl conf – blockade of NEDD8 conjugation to cullin – biochemical, TR-FRET, single concentration, confirmation | 1,800 compounds, 13% hits | calls only at 25 µM | shares compounds with Neddylation inh | TR-FRET cullin neddylation biochemical assay; in the data active = inhibition above about 40%;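 also: neddylation substrate is the cullin 1 ring ligase complex with SKP2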
Starred values were filed as active, the others as inactive; i = inactive; . = not tested or not shown; + = active, no number. The list is not random: actives were taken first. Their share in the collection is about 1%.

SMILES	Neddylation inh	PKA-R1A act	DDE Tn6 FP inh	Tn7 DDE FP	PKA-R2B activ	Neddyl conf
CCOC(=O)c1cc2c(=O)n3ccccc3nc2n(CCOC)c1=NC(=O)c1ccncc1	63*	12	3	-5	2	+
COc1cccc(CNC(=O)C[C@H]2CC[C@H]3[C@@H](COc4ccc(NC(=O)c5cccs5)cc4C(=O)N3C)O2)c1	.	.	3	-2	.	.
COc1ccc(C(=O)NCCCN2CCOCC2)cc1	10	-10	-6	2	9	.
Cc1ccc(C)c(OCC(=O)N/N=C/c2ccsc2)c1	2	-3	4	2	-23	.
Cc1cc2ccccc2n1CCNC(=O)C1CCCC1	-24	2	11	3	2	.
CN(C)CCCNc1c2c(nc3cc(-c4cccc(F)c4)nn13)CCC2	43*	0	-8	-1	-3	i
CCN(CC)C(=O)COc1c(-c2ccco2)oc2ccccc2c1=O	33	-6	-11	-3	-7	.
O=c1[nH]c2cc3c(cc2cc1CN(Cc1cccs1)Cc1nnnn1Cc1ccco1)OCCO3	45*	-14	-3	4	-20	i
Cc1nn(-c2ccccc2)cc1/C=N/NC(N)=S	-4	.	-12	-1	.	.
CCC(C(=O)Nc1ccccc1N1CCCC1)c1ccccc1Cl (stereo unspecified)	.	.	8	13	.	.
CC(C)CN1C(=O)[C@]2(CC(=O)N(C)C2c2ccccc2)c2cc(-n3cc(CO)nn3)ccc21 (stereo partly specified)	.	.	2	-4	.	.
CCN(CC)C(=O)c1sc2nc(-c3ccncc3)[nH]c(=O)c2c1C	39*	13	4	-1	-6	+
COc1cccc(/C=C/C(=O)OCC(=O)Nc2ccc(Cl)c(S(=O)(=O)N(C)C)c2)c1OC	44*	0	4	11	2	i
COC(=O)c1cc(OC)c(OC)c(OC)c1N	38*	-1	0	-2	-4	i
CCS(=O)(=O)Nc1ccc2c(c1)C(=O)N(C)[C@@H]1CC[C@H](CC(=O)N[C@@H]3CCN(Cc4ccccc4)C3)O[C@H]1CO2	.	.	-2	4	.	.
COc1ccc([C@H]2OC(=O)C[C@H]2C(=O)N2CCN(c3ccccc3C(F)(F)F)CC2)cc1OC	.	.	7	1	.	.
Cc1ccc(S(=O)(=O)Nc2ccc(-c3cn4ccc(C)cc4n3)cc2)cc1	41*	-6	-9	-3	-1	i
COc1ccc(NC(=O)CSc2nnnn2-c2ccc(OC)cc2)cc1	-6	-4	10	-4	-6	.
COc1ccc2[nH]c(=O)c(CN(Cc3nnnn3Cc3ccccc3)CC3CCCO3)cc2c1 (stereo unspecified)	46*	-13	-4	9	-11	i
O=c1c(-c2cccnc2)nc2ccccc2n1C(c1ccccn1)c1nc2ccccc2[nH]1 (stereo unspecified)	47*	.	-8	-11	.	i
COc1ccccc1NS(=O)(=O)c1cc(N)ccc1N1CCOCC1	0	2	-1	7	-2	.
Clc1ccc2[nH]c3c(NCCCN4CCOCC4)ncnc3c2c1	38*	-5	0	7	-8	i
O=C(O)c1cc(NCc2ccc3c(c2)OCO3)ccc1N1CCOCC1	43*	-4	-7	-3	3	i
Cc1csc(NC(=O)CSCC(=O)O)c1-c1nc2ccccc2s1	44*	-14	-3	-7	3	.
O=C(COC(=O)CCCN1C(=O)c2ccccc2C1=O)Nc1ncc(Cl)cc1Cl	-1	-5	-2	15*	-9	.
C#CCOCCOCCOCCNc1nc(N2CCOCC2)nc(N2CCN(C(=O)[C@H](CCC(=O)O)n3cc(C(N)CC(C)C)nn3)CC2)n1 (stereo partly specified)	.	.	1	8	.	.
COC(=O)C1=CN(c2cc(C)cc(C)c2)C=C(C(=O)OC)C1c1ccc(OC)c(O)c1	47*	-15	-4	4	-7	+
COCCn1c(=N)c(S(=O)(=O)c2ccc(Br)cc2)cc2c(=O)n3ccccc3nc21	53*	-1	-5	-4	9	i
